Source: PMC9302689 (British Journal of Clinical Pharmacology, 2022)

How the values were obtained:
healthy male subjects [1] = assay: ECG, QTcF interval; assay type: in vivo, human
Method in brief: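 Randomized, double-blind, placebo-controlled single ascending dose study in healthy men, dosed 3–200 mg after an overnight fast. 12-lead ECGs were recorded in triplicate, 1 min apart, after 5 min rest in the semi-recumbent position, at scheduled times. QTc and other intervals were derived automatically from the digital ECGs by the Marquette 12SL algorithm.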

μ receptor = μ receptor (Homo sapiens, UniProt P35372); assay: In vitro binding affinity, μ receptor
μ receptor, sequence (P35372 whole entry): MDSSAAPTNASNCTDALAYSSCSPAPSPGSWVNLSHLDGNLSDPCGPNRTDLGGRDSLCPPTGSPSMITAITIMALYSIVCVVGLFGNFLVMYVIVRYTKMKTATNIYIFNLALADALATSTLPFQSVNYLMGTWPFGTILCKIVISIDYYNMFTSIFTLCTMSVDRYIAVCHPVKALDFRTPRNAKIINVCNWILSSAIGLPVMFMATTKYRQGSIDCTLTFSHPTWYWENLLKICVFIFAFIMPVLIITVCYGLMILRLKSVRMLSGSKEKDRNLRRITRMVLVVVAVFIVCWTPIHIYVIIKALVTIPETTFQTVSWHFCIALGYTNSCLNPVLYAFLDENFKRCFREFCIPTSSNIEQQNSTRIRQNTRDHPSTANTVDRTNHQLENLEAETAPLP

healthy male subjects [2] = assay: NeuroCart body sway; assay type: in vivo, human; details: 12-hour post-dose period
Method in brief: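 Single-dose, placebo-controlled study in fasted healthy men, tested twice pre-dose and at 0.5–10 h post-dose. Anteroposterior sway was recorded with eyes closed using a Wright-type ataxiameter. Movements over 2 min were integrated and expressed in mm. Values were ln-transformed, and change from baseline over 12 h was analysed by MMRM against pooled placebo, baseline as covariate, then back-transformed.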

α1B‐adrenoceptor = molecular target: T1, α1B‐adrenoceptor (Homo sapiens, UniProt P35368); assay: In vitro binding affinity, α1B-adrenoceptor; details: read-out: Ki, α1B-adrenoceptor; preclinical in vitro panel
T1 sequence (P35368 1-520): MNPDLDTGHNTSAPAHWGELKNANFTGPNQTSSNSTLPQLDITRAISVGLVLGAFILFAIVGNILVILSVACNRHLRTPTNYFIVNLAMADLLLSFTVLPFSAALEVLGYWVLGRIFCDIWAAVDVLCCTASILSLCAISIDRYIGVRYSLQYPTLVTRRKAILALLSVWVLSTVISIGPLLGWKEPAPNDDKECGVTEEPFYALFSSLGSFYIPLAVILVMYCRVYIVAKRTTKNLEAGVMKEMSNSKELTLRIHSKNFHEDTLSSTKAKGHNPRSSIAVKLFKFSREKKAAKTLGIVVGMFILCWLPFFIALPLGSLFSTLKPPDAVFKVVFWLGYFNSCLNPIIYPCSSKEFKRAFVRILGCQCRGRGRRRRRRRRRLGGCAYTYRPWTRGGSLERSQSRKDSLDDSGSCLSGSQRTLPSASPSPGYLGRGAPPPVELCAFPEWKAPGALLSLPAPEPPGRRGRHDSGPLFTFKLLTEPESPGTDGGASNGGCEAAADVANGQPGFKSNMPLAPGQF

healthy male subjects [3] = assay: Treatment emergent adverse events; assay type: in vivo, human; details: for Incidence of TEAE: Dizziness / Incidence of TEAE: Dizziness postural / Incidence of TEAE: Fatigue / Incidence of TEAE: Headache / Incidence of TEAE: Nausea / Incidence of TEAE: Oropharyngeal pain / Incidence of TEAE: Presyncope / Incidence of TEAE: Pruritus / Incidence of TEAE: Somnolence / Incidence of TEAE: Vomiting: n = 8
healthy male subjects [4] = assay: Orthostatic hypotension; assay type: in vivo, human

CN1CCC23CCCCC2C1Cc1ccc(C(N)=O)cc13 (stereo not drawn) [ALKS 7119, (9α, 13α)‐17‐methylmorphinan‐3‐carboxamide]
Subjects with QTcF increases from baseline of 30–60 ms (healthy male subjects [1]; all ALKS 7119 groups, only at 50 mg or higher, none in placebo): 8.8% | QTcF interval increases compared to baseline (healthy male subjects [1]; doses of ≥50 mg): 30 to 60 ms | Highest individual QTcF value (healthy male subjects [1]; subject treated with 200 mg): 475 ms | Increase of QTcF compared to baseline at highest individual value (healthy male subjects [1]; subject treated with 200 mg): 33 ms | Affinity for μ receptor lower than for SERT (μ receptor): 17 fold | Ki (μ receptor; read-out: Ki, μ receptor, preclinical in vitro panel): 600 nM | Body sway, LSM CFB (healthy male subjects [2]; 3 mg single oral dose): −0.14 LOG mm | Body sway, LSM CFB (healthy male subjects [2]; 10 mg single oral dose): 0.16 LOG mm | Body sway, LSM CFB (healthy male subjects [2]; 25 mg single oral dose): −0.03 LOG mm | Body sway, LSM CFB (healthy male subjects [2]; 50 mg single oral dose): 0.12 LOG mm | Body sway, LSM CFB (healthy male subjects [2]; 75 mg single oral dose): −0.06 LOG mm | Body sway, LSM CFB (healthy male subjects [2]; 100 mg single oral dose): 0.08 LOG mm | Ki (α1B‐adrenoceptor): 1800 nM | Incidence of TEAE: Dizziness (healthy male subjects [3]; 3 mg single oral dose): 0 | Incidence of TEAE: Dizziness postural (healthy male subjects [3]; 3 mg single oral dose): 0 | Incidence of TEAE: Fatigue (healthy male subjects [3]; 3 mg single oral dose): 3 | Incidence of TEAE: Headache (healthy male subjects [3]; 3 mg single oral dose): 0 | Incidence of TEAE: Nausea (healthy male subjects [3]; 3 mg single oral dose): 0 | Incidence of TEAE: Oropharyngeal pain (healthy male subjects [3]; 3 mg single oral dose): 0 | Incidence of TEAE: Presyncope (healthy male subjects [3]; 3 mg single oral dose): 0 | Incidence of TEAE: Pruritus (healthy male subjects [3]; 3 mg single oral dose): 0 | Incidence of TEAE: Somnolence (healthy male subjects [3]; 3 mg single oral dose): 0 | Incidence of TEAE: Vomiting (healthy male subjects [3]; 3 mg single oral dose): 0 | Incidence of TEAE: Dizziness (healthy male subjects [3]; 10 mg single oral dose): 0 | Incidence of TEAE: Dizziness postural (healthy male subjects [3]; 10 mg single oral dose): 0 | Incidence of TEAE: Fatigue (healthy male subjects [3]; 10 mg single oral dose): 1 | Incidence of TEAE: Headache (healthy male subjects [3]; 10 mg single oral dose): 1 | Incidence of TEAE: Nausea (healthy male subjects [3]; 10 mg single oral dose): 0 | Incidence of TEAE: Oropharyngeal pain (healthy male subjects [3]; 10 mg single oral dose): 0 | Incidence of TEAE: Presyncope (healthy male subjects [3]; 10 mg single oral dose): 1 | Incidence of TEAE: Pruritus (healthy male subjects [3]; 10 mg single oral dose): 0 | Incidence of TEAE: Somnolence (healthy male subjects [3]; 10 mg single oral dose): 1 | Incidence of TEAE: Vomiting (healthy male subjects [3]; 10 mg single oral dose): 0 | Incidence of TEAE: Dizziness (healthy male subjects [3]; 25 mg single oral dose): 0 | Incidence of TEAE: Dizziness postural (healthy male subjects [3]; 25 mg single oral dose): 0 | Incidence of TEAE: Fatigue (healthy male subjects [3]; 25 mg single oral dose): 2 | Incidence of TEAE: Headache (healthy male subjects [3]; 25 mg single oral dose): 0 | Incidence of TEAE: Nausea (healthy male subjects [3]; 25 mg single oral dose): 0 | Incidence of TEAE: Oropharyngeal pain (healthy male subjects [3]; 25 mg single oral dose): 0 | Incidence of TEAE: Presyncope (healthy male subjects [3]; 25 mg single oral dose): 1 | Incidence of TEAE: Pruritus (healthy male subjects [3]; 25 mg single oral dose): 0 | Incidence of TEAE: Somnolence (healthy male subjects [3]; 25 mg single oral dose): 0 | Incidence of TEAE: Vomiting (healthy male subjects [3]; 25 mg single oral dose): 0 | Incidence of TEAE: Dizziness (healthy male subjects [3]; 50 mg single oral dose): 0 | Incidence of TEAE: Dizziness postural (healthy male subjects [3]; 50 mg single oral dose): 0 | Incidence of TEAE: Fatigue (healthy male subjects [3]; 50 mg single oral dose): 0 | Incidence of TEAE: Headache (healthy male subjects [3]; 50 mg single oral dose): 2 | Incidence of TEAE: Nausea (healthy male subjects [3]; 50 mg single oral dose): 1 | Incidence of TEAE: Oropharyngeal pain (healthy male subjects [3]; 50 mg single oral dose): 0 | Incidence of TEAE: Presyncope (healthy male subjects [3]; 50 mg single oral dose): 1 | Incidence of TEAE: Pruritus (healthy male subjects [3]; 50 mg single oral dose): 0 | Incidence of TEAE: Somnolence (healthy male subjects [3]; 50 mg single oral dose): 2 | Incidence of TEAE: Vomiting (healthy male subjects [3]; 50 mg single oral dose): 0 | Incidence of TEAE: Dizziness (healthy male subjects [3]; 75 mg single oral dose): 0 | Incidence of TEAE: Dizziness postural (healthy male subjects [3]; 75 mg single oral dose): 0 | Incidence of TEAE: Fatigue (healthy male subjects [3]; 75 mg single oral dose): 0 | Incidence of TEAE: Headache (healthy male subjects [3]; 75 mg single oral dose): 3 | Incidence of TEAE: Nausea (healthy male subjects [3]; 75 mg single oral dose): 3 | Incidence of TEAE: Oropharyngeal pain (healthy male subjects [3]; 75 mg single oral dose): 0 | Incidence of TEAE: Presyncope (healthy male subjects [3]; 75 mg single oral dose): 3 | Incidence of TEAE: Pruritus (healthy male subjects [3]; 75 mg single oral dose): 0 | Incidence of TEAE: Somnolence (healthy male subjects [3]; 75 mg single oral dose): 1 | Incidence of TEAE: Vomiting (healthy male subjects [3]; 75 mg single oral dose): 2 | Incidence of TEAE: Dizziness (healthy male subjects [3]; 100 mg single oral dose): 0 | Incidence of TEAE: Dizziness postural (healthy male subjects [3]; 100 mg single oral dose): 2 | Incidence of TEAE: Fatigue (healthy male subjects [3]; 100 mg single oral dose): 0 | Incidence of TEAE: Headache (healthy male subjects [3]; 100 mg single oral dose): 3 | Incidence of TEAE: Nausea (healthy male subjects [3]; 100 mg single oral dose): 3 | Incidence of TEAE: Oropharyngeal pain (healthy male subjects [3]; 100 mg single oral dose): 0 | Incidence of TEAE: Presyncope (healthy male subjects [3]; 100 mg single oral dose): 1 | Incidence of TEAE: Pruritus (healthy male subjects [3]; 100 mg single oral dose): 0 | Incidence of TEAE: Somnolence (healthy male subjects [3]; 100 mg single oral dose): 2 | Incidence of TEAE: Vomiting (healthy male subjects [3]; 100 mg single oral dose): 1 | Incidence of TEAE: Dizziness (healthy male subjects [3]; 125 mg single oral dose): 1 | Incidence of TEAE: Dizziness postural (healthy male subjects [3]; 125 mg single oral dose): 0 | Incidence of TEAE: Fatigue (healthy male subjects [3]; 125 mg single oral dose): 0 | Incidence of TEAE: Headache (healthy male subjects [3]; 125 mg single oral dose): 2 | Incidence of TEAE: Nausea (healthy male subjects [3]; 125 mg single oral dose): 2 | Incidence of TEAE: Oropharyngeal pain (healthy male subjects [3]; 125 mg single oral dose): 0 | Incidence of TEAE: Presyncope (healthy male subjects [3]; 125 mg single oral dose): 0 | Incidence of TEAE: Pruritus (healthy male subjects [3]; 125 mg single oral dose): 1 | Incidence of TEAE: Somnolence (healthy male subjects [3]; 125 mg single oral dose): 0 | Incidence of TEAE: Vomiting (healthy male subjects [3]; 125 mg single oral dose): 0 | Incidence of TEAE: Dizziness (healthy male subjects [3]; 150 mg single oral dose): 1 | Incidence of TEAE: Dizziness postural (healthy male subjects [3]; 150 mg single oral dose): 0 | Incidence of TEAE: Fatigue (healthy male subjects [3]; 150 mg single oral dose): 1 | Incidence of TEAE: Headache (healthy male subjects [3]; 150 mg single oral dose): 2 | Incidence of TEAE: Nausea (healthy male subjects [3]; 150 mg single oral dose): 5 | Incidence of TEAE: Oropharyngeal pain (healthy male subjects [3]; 150 mg single oral dose): 0 | Incidence of TEAE: Presyncope (healthy male subjects [3]; 150 mg single oral dose): 3 | Incidence of TEAE: Pruritus (healthy male subjects [3]; 150 mg single oral dose): 0 | Incidence of TEAE: Somnolence (healthy male subjects [3]; 150 mg single oral dose): 1 | Incidence of TEAE: Vomiting (healthy male subjects [3]; 150 mg single oral dose): 1 | Incidence of TEAE: Dizziness (healthy male subjects [3]; 175 mg single oral dose): 0 | Incidence of TEAE: Dizziness postural (healthy male subjects [3]; 175 mg single oral dose): 0 | Incidence of TEAE: Fatigue (healthy male subjects [3]; 175 mg single oral dose): 0 | Incidence of TEAE: Headache (healthy male subjects [3]; 175 mg single oral dose): 0 | Incidence of TEAE: Nausea (healthy male subjects [3]; 175 mg single oral dose): 5 | Incidence of TEAE: Oropharyngeal pain (healthy male subjects [3]; 175 mg single oral dose): 0 | Incidence of TEAE: Presyncope (healthy male subjects [3]; 175 mg single oral dose): 4 | Incidence of TEAE: Pruritus (healthy male subjects [3]; 175 mg single oral dose): 0 | Incidence of TEAE: Somnolence (healthy male subjects [3]; 175 mg single oral dose): 1 | Incidence of TEAE: Vomiting (healthy male subjects [3]; 175 mg single oral dose): 0 | Incidence of TEAE: Dizziness (healthy male subjects [3]; 200 mg single oral dose): 2 | Incidence of TEAE: Dizziness postural (healthy male subjects [3]; 200 mg single oral dose): 0 | Incidence of TEAE: Fatigue (healthy male subjects [3]; 200 mg single oral dose): 1 | Incidence of TEAE: Headache (healthy male subjects [3]; 200 mg single oral dose): 3 | Incidence of TEAE: Nausea (healthy male subjects [3]; 200 mg single oral dose): 3 | Incidence of TEAE: Oropharyngeal pain (healthy male subjects [3]; 200 mg single oral dose): 0 | Incidence of TEAE: Presyncope (healthy male subjects [3]; 200 mg single oral dose): 1 | Incidence of TEAE: Pruritus (healthy male subjects [3]; 200 mg single oral dose): 2 | Incidence of TEAE: Somnolence (healthy male subjects [3]; 200 mg single oral dose): 1 | Incidence of TEAE: Vomiting (healthy male subjects [3]; 200 mg single oral dose): 0 | Subjects reporting TEAEs (healthy male subjects [3]; all ALKS 7119 doses, 51 of 80 subjects (placebo 40%)): 64% | Incidence of orthostatic hypotension (healthy male subjects [4]; 200 mg dosing group, three subjects): 37.5% | Incidence of orthostatic hypotension (healthy male subjects [4]; all ALKS 7119 dose groups (placebo 15%)): 17.5%
